Assay results of several laboratories.
Lines come from different studies, so protocols differ.
MTNR1A: Melatonin receptor type 1A (MTNR1A, Homo sapiens, UniProt P48039)

SMILES	target	test	setting	endpoint	result
COc1ccc2cccc(C(CO)CNC(=O)CF)c2c1 (stereo not drawn)	MTNR1A	GTPγS binding, agonist, radiometric	cell membranes	Emax	47%
CCC(N)Cc1cc(OC)c(COC)cc1OC (stereo not drawn)	5-hydroxytryptamine receptor 2C (HTR2C, Homo sapiens, UniProt P28335)	G protein activation, agonist, BRET		Emax	82%
COc1ccc2[nH]cc(CCNC(=O)CI)c2c1	MTNR1A	GTPγS binding, agonist, radiometric	cell membranes	Emax	83%
CN[C@@]1(c2ccccc2Cl)CCCCC1=O	Fatty-acid amide hydrolase 1 (FAAH, Homo sapiens, UniProt O00519)	enzyme activity, inhibitor	30 µM	inhibition	11%
CCN(CC)CCCC[C@H](NC(=O)[C@H](CC(C)C)NC(=O)[C@H](C)NC(=O)[C@H](Cc1ccccc1)NC(=O)c1ccc(C(C)(C)C)cc1)C(=O)N[C@@H](CO)C(=O)OC	B2 bradykinin receptor (BDKRB2, Homo sapiens, UniProt P30411)	ligand displacement, radioligand	10 µM	remaining binding	107%
Nc1ncc(-c2nc(N3CCOCC3)nc(N3CCOCC3)n2)c(C(F)F)n1	Serine/threonine-protein kinase DCLK3 (DCLK3, Homo sapiens, UniProt Q9C098)	binding, competition with immobilised ligand	10 µM	remaining binding	73%
COc1ncccc1-c1cnn2ccc(N3CCN(C(=O)OC(C)C)CC3)nc12	Serine/threonine-protein kinase ULK3 (ULK3, Homo sapiens, UniProt Q6PHR2)	binding, competition with immobilised ligand	1 µM	remaining binding	54%
Cc1nn(C)cc1-c1nc2c(N3CCN(Cc4ccc(Cl)cc4)CC3)c(Cl)cnc2[nH]1	Receptor-type tyrosine-protein kinase FLT3 (FLT3, Homo sapiens, UniProt P36888)	binding, competition with immobilised ligand	1 µM	remaining binding	0.4%
C#Cc1n[nH]c2c(-c3cn([C@@H](C)c4ccccn4)c(=O)[nH]c3=O)cc(F)cc12	Rho-associated protein kinase 2 (ROCK2, Homo sapiens, UniProt O75116)	enzyme activity, inhibitor	0.1 µM	inhibition	1.2%
